Test results from ChEMBL document CHEMBL1123374, “Comparative pharmacology in the rat of ketamine and its two principal metabolites, norketamine and (Z)-6-hydroxynorketamine” (J Med Chem, 1986).

How the values were obtained:
Rattus norvegicus = test: Compound was administered to male Sprague-Dawley rats (250-300 g) by intravenous (iv) bolus injection at a dose of 40 mg/kg; format: functional
Outline: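 Male Sprague-Dawley rats (250-300 g) with right jugular vein catheter, 48 h recovery; 40 mg/kg iv bolus as free base in propylene glycol/ethanol/water (40/10/50) or HCl salt in 0.9% saline; controls given vehicle. Anesthesia duration by loss of righting reflex; locomotor activity by stabilimeter, excitation ended at <2 events per 3 min; mean ± SEM, n = 4.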

[1] = Partition coefficient was expressed as the ratio of the equilibrium concentration in benzene solvent to that in an equal volume of pH 7.4 aqueous buffer; format: ADME
Outline: (§1)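 Compound at 100 µg/mL in organic solvent shaken with equal volume 0.1 M sodium phosphate buffer pH 7.4, 30 min, ambient temperature; phases separated by centrifugation, each quantified by GC against internal standard; coefficient = organic/aqueous concentration ratio; triplicate per solvent, mean ± SEM.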

[2] = Partition coefficient was expressed as the ratio of the equilibrium concentration in chloroform solvent to that in an equal volume of pH 7.4 aqueous buffer; format: ADME; outline: as §1
[3] = Partition coefficient was expressed as the ratio of the equilibrium concentration in n-heptane solvent to that in an equal volume of pH 7.4 aqueous buffer; format: ADME; outline: as §1

Row | Compound | Duration of anesthesia (Rattus norvegicus) | Duration of increase in SLA (Rattus norvegicus) | Partition coefficient [1] | Partition coefficient [2] | Partition coefficient [3]
1 | NC1(c2ccccc2Cl)CCC[C@@H](O)C1=O (stereo not given in full) | 0 min | 0 min | 1.44 | 19.4 | 0.00963
2 | CNC1(c2ccccc2Cl)CCCCC1=O (stereo not given) [KETAMINE] | 7.11 min | 24.65 min | 98.6 | 299 | 6.36
3 | NC1(c2ccccc2Cl)CCCCC1=O (stereo not given) [NORKETAMINE] | 3.24 min | 7.15 min | 52.6 | 296 | 1.86
